Reference: ChEMBL document CHEMBL1156296, “Development of novel, highly potent inhibitors of V-RAF murine sarcoma viral oncogene homologue B1 (BRAF): increasing cellular potency through optimization of a distal heteroaromatic group” (J Med Chem, 2010)

Tests used:
[1] = Growth inhibition of human WM266.4 cells expressing BRAF V600E mutant after 5 days by SRB assay; type: functional; details: WM 266-4, 120 h
[2] = molecular target: T1, Serine/threonine-protein kinase B-raf (Homo sapiens, UniProt P15056, V600E); experiment: Inhibition of BRAF V600E mutant ERK phosphorylation in human WM266.4 cells; type: cell-based
T1 sequence (P15056 2-766 V600E limits assumed): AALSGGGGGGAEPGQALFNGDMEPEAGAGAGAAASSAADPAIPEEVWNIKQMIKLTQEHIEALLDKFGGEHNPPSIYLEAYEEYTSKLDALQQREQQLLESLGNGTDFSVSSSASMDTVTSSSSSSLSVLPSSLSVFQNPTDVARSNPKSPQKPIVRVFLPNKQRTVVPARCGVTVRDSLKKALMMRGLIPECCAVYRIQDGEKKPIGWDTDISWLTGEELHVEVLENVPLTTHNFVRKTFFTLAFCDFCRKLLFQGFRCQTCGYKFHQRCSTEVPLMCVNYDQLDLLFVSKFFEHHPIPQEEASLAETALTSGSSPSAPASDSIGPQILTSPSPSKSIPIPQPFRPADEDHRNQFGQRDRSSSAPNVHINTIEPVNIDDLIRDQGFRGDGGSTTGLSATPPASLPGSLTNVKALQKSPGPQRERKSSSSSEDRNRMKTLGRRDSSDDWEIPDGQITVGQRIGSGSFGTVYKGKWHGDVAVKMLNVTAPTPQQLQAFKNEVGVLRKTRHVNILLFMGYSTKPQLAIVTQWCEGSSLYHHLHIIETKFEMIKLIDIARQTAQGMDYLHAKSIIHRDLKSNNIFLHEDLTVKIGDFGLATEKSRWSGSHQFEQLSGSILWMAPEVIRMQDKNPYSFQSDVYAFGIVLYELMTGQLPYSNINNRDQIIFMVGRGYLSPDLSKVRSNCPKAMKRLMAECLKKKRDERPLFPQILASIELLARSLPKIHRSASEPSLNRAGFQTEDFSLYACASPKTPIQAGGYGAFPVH
Summary of the method: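 WM266.4 melanoma cells, which carry mutant V600E BRAF, exposed to inhibitor for 6 h. ERK phosphorylation (pERK) measured and IC50 derived. Run in triplicate, with a few compounds measured once.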

[3] = molecular target: T1, Serine/threonine-protein kinase B-raf; experiment: Inhibition of human BRAF V600E mutant expressed in baculovirus system
Summary of the method: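 Isolated purified V600E BRAF kinase with a 45 min incubation. Enzyme inhibition measured and IC50 derived. Run in triplicate, with one compound measured once.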

[4] = Selectivity ratio of GI50 for human WM266.4 cells expressing BRAF V600E mutant to GI50 for human WM1361 cells
[5] = Growth inhibition of wild type human WM1361 cells after 5 days by SRB assay; details: WM1361, 120 h
[6] = Oral bioavailability in BALB/cAnNCrl mouse at 10 mg/kg; type: ADME, organism-based; details: in vivo
Summary of the method: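 Female BALB/cAnNCrl mice, at least 6 weeks old. The oral arm was gavage at 10 mL/kg in DMSO/water 1:19. The iv arm was 2 mg/kg (~4 μmol/kg) at 10 mL/kg in DMSO/Tween-20/water 10:1:89, sampled at seven or eight points from 5 min to 18 or 24 h. Three mice per time point, terminal cardiac blood, plasma.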

[7] = Cmax in BALB/cAnNCrl mouse at 10 mg/kg, po; type: ADME, organism-based; set-up: dose 10 mg/kg, route oral; details: in vivo
Summary of the method: (§1)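 Female BALB/cAnNCrl mice, at least 6 weeks old, dosed once by oral gavage at 10 mL/kg in DMSO/water 1:19 v/v. Blood was taken at six or eight time points from 15 min to 18 or 24 h, three mice per time point, by terminal cardiac puncture under halothane or isoflurane into heparinized syringes. Plasma was snap frozen and stored at -70 °C.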

[8] = Half life in BALB/cAnNCrl mouse at 10 mg/kg, po; type: ADME, organism-based; set-up: dose 10 mg/kg, route oral; details: in vivo; summary of the method: as §1
[9] = Tmax in BALB/cAnNCrl mouse at 10 mg/kg, po; type: ADME, organism-based; set-up: dose 10 mg/kg, route oral; details: in vivo; summary of the method: as §1

SMILES | GI50 [1] | IC50 [2] | IC50 [3] | fold change (FC) [4] | GI50 [5] | bioavailability [6] | Cmax [7] | half-life [8] | Tmax [9]
CC(C)c1cc(NC(=O)Nc2ccc(Oc3ccnc4[nH]c(=O)[nH]c34)cc2)n(-c2ccccc2)n1 | 1170 nM | 1970 nM | 42 nM |  |  |  |  |  | 
CC(C)(C)c1cc(NC(=O)Nc2ccc(Sc3ccnc4[nH]c(=O)[nH]c34)cc2)n(-c2ccccc2)n1 | 12 nM | 70 nM | 215 nM |  |  |  |  |  | 
Cn1nc(C(C)(C)C)cc1NC(=O)Nc1ccc(Oc2ccnc3c2[nH]c(=O)n3C)c2ccccc12 | 470 nM | 470 nM | 197 nM |  |  |  |  |  | 
CC(C)(C)c1cc(NC(=O)Nc2ccc(Oc3ccnc4[nH]c(=O)[nH]c34)cc2)n(-c2ccccc2)n1 | 390 nM | 620 nM | 94 nM | 8 | 3200 nM |  |  |  | 
Cn1c(=O)[nH]c2nccc(Oc3ccc(NC(=O)Nc4cc(C(C)(C)C)nn4-c4ccc(F)cc4)c4ccccc34)c21 | 47 nM | 35 nM | 313 nM |  |  |  |  |  | 
CC(C)(C)c1cc(NC(=O)Nc2ccc(Oc3ccnc4[nH]c(=O)[nH]c34)cc2)n(-c2ccc(F)cc2F)n1 | 1230 nM | 1190 nM | 104 nM |  |  |  |  |  | 
Cc1ccc(-n2nc(C(C)(C)C)cc2NC(=O)Nc2ccc(Oc3ccnc4c3[nH]c(=O)n4C)c3ccccc23)cc1 | 1090 nM | 70 nM | 6300 nM |  |  |  |  |  | 
Cn1nc(C(C)(C)C)cc1NC(=O)Nc1ccc(Oc2ccnc3c2[nH]c(=O)n3C)cc1 | 1920 nM | 2900 nM | 258 nM |  |  |  |  |  | 
Cc1ccc(-n2nc(C(C)(C)C)cc2NC(=O)Nc2ccc(Sc3ccnc4[nH]c(=O)[nH]c34)cc2)cc1 | 259 nM | 234 nM | 2200 nM |  |  |  |  |  | 
Cc1ccc(-n2nc(C(C)(C)C)cc2NC(=O)Nc2ccc(Oc3ccnc4[nH]c(=O)n(C)c34)cc2)cc1 | 66 nM | 90 nM | 202 nM |  |  | 34% | 39.6 µM | 204 min | 60 min
CC(C)(C)c1csc(NC(=O)Nc2ccc(Oc3ccnc4[nH]c(=O)[nH]c34)cc2)n1 | 10400 nM |  | 7800 nM |  |  |  |  |  | 
Cc1cc(NC(=O)Nc2ccc(Oc3ccnc4[nH]c(=O)[nH]c34)cc2)n(-c2ccc(Cl)cc2)n1 | 21000 nM | 70000 nM | 290 nM |  |  |  |  |  | 
CC(C)(C)c1cc(NC(=O)Nc2ccc(Oc3ccnc4[nH]c(=O)[nH]c34)c3ccccc23)n(-c2ccc(F)cc2)n1 | 20 nM | 203 nM | 240 nM |  |  |  |  |  | 
CC(C)(C)c1cc(NC(=O)Nc2ccc(Oc3ccnc4[nH]c(=O)[nH]c34)cc2)n(-c2ccccn2)n1 | 3400 nM | 6400 nM | 210 nM |  |  |  |  |  | 
Cn1c(=O)[nH]c2c(Oc3ccc(NC(=O)Nc4cc(C(C)(C)C)nn4-c4ccccc4)c4ccccc34)ccnc21 | 167 nM | 27 nM | 6900 nM |  |  |  |  |  | 
Cc1ccc(-n2nc(C(C)(C)C)cc2NC(=O)Nc2ccc(Oc3ccnc4[nH]c(=O)[nH]c34)c3ccccc23)cc1 | 31 nM | 14 nM | 670 nM |  |  |  |  |  | 
Cc1ccc(-n2nc(C(C)(C)C)cc2NC(=O)Nc2ccc(Oc3ccnc4c3[nH]c(=O)n4C)cc2F)cn1 | 240 nM | 62 nM | 530 nM |  |  | 17% | 18 µM | 756 min | 15 min
Cc1ccc(-n2nc(C(C)(C)C)cc2NC(=O)Nc2ccc(Oc3ccnc4c3n(C)c(=O)n4C)cc2)cc1 | 210 nM | 190 nM | 1800 nM |  |  |  |  |  | 
CC(C)(C)c1cc(NC(=O)Nc2ccc(Oc3ccnc4[nH]c(=O)[nH]c34)cc2F)n(-c2ccccc2)n1 | 39 nM | 135 nM | 75 nM | 17 | 660 nM | 24% | 15 µM | 168 min | 15 min
CSc1cc(Oc2ccnc3[nH]c(=O)[nH]c23)ccc1NC(=O)Nc1cc(C(C)(C)C)nn1-c1ccc(C)cc1 | 16 nM | 56 nM | 76 nM |  |  |  |  |  | 
CC(C)(C)c1cc(NC(=O)Nc2ccc(Oc3ccnc4[nH]c(=O)[nH]c34)cc2)n(-c2ccc(Cl)cc2)n1 | 530 nM | 350 nM | 140 nM |  |  |  |  |  | 
Cn1c(=O)[nH]c2nccc(Oc3ccc(NC(=O)Nc4cc(C(C)(C)C)nn4-c4cccnc4)cc3)c21 | 590 nM | 830 nM | 390 nM |  |  |  |  |  | 

SMILES | GI50 [1] | IC50 [2] | IC50 [3] | fold change (FC) [4] | GI50 [5] | bioavailability [6] | Cmax [7] | half-life [8] | Tmax [9]
Cc1ccc(-n2nc(C(C)(C)C)cc2NC(=O)Nc2ccc(Oc3ccnc4c3n(C)c(=O)n4C)cc2F)cc1 | 320 nM | 52 nM | 1130 nM |  |  | 31% | 8.12 µM | 564 min | 30 min
CNC(=O)c1cc(Oc2ccc(NC(=O)Nc3ccc(Cl)c(C(F)(F)F)c3)cc2)ccn1 [SORAFENIB] |  |  |  | 1 | 4500 nM |  |  |  | 
Cn1c(=O)n(C)c2c(Oc3ccc(NC(=O)Nc4cc(C(C)(C)C)nn4-c4ccccc4)c(F)c3)ccnc21 | 33 nM | 122 nM | 1090 nM |  |  | 59% | 4.44 µM | 126 min | 30 min
Cn1c(=O)[nH]c2nccc(Oc3ccc(NC(=O)Nc4cc(C(C)(C)C)nn4-c4cccnc4)c4ccccc34)c21 | 69 nM | 100 nM | 790 nM |  |  | 5% | 4.21 µM | 48 min | 30 min
Cn1c(=O)[nH]c2c(Oc3ccc(NC(=O)Nc4cc(C(C)(C)C)nn4-c4ccccc4)cc3)ccnc21 | 61 nM | 130 nM | 880 nM |  |  |  |  |  | 
Cn1c(=O)[nH]c2nccc(Oc3ccc(NC(=O)Nc4cc(C(C)(C)C)nn4-c4ccccc4)cc3)c21 | 145 nM | 164 nM | 215 nM |  |  |  |  |  | 
Cn1nc(C(C)(C)C)cc1NC(=O)Nc1ccc(Oc2ccnc3[nH]c(=O)n(C)c23)cc1 | 4200 nM | 14100 nM | 84 nM |  |  |  |  |  | 
Cc1ccc(-n2nc(C(C)(C)C)cc2NC(=O)Nc2ccc(Oc3ccnc4[nH]c(=O)[nH]c34)cc2F)cc1 | 46 nM | 40 nM | 110 nM | 17 | 790 nM | 7% | 7.42 µM | 318 min | 90 min
CCCn1nc(C(C)(C)C)cc1NC(=O)Nc1ccc(Oc2ccnc3[nH]c(=O)[nH]c23)cc1 | 9500 nM | 10800 nM | 83 nM |  |  |  |  |  | 
O=C(Nc1ccc(Oc2ccnc3[nH]c(=O)[nH]c23)cc1)Nc1nnc(C2CCCO2)s1 (stereo not given) | 48900 nM | 58000 nM | 170 nM |  |  |  |  |  | 
Cn1nc(C(C)(C)C)cc1NC(=O)Nc1ccc(Oc2ccnc3[nH]c(=O)[nH]c23)cc1 | 12900 nM | 28000 nM | 33 nM |  |  |  |  |  | 
Cn1nc(C(C)(C)C)cc1NC(=O)Nc1ccc(Oc2ccnc3[nH]c(=O)[nH]c23)c2ccccc12 | 670 nM | 2300 nM | 11 nM |  |  |  |  |  | 
Cc1ccc(-n2nc(C(C)(C)C)cc2NC(=O)Nc2ccc(Oc3ccnc4c3[nH]c(=O)n4C)cc2)cc1 | 27 nM | 54 nM | 1190 nM |  |  | 30% | 22.7 µM | 204 min | 60 min
CC(C)(C)c1cc(NC(=O)Nc2ccc(Oc3ccnc4[nH]c(=O)[nH]c34)cc2)n(C(C)(C)C)n1 | 26000 nM | 33000 nM | 1190 nM |  |  |  |  |  | 
CC(C)(C)c1cc(NC(=O)Nc2ccc(Oc3ccnc4[nH]c(=O)[nH]c34)cc2)n(Cc2ccccc2)n1 | 10100 nM | 13400 nM | 147 nM |  |  |  |  |  | 
CC(C)(C)c1cc(NC(=O)Nc2ccc(Oc3ccnc4[nH]c(=O)[nH]c34)cc2)n(-c2ccc(F)cc2)n1 | 540 nM | 411 nM | 124 nM |  |  |  |  |  | 
Cn1c(=O)[nH]c2nccc(Oc3ccc(NC(=O)Nc4cc(C(C)(C)C)nn4-c4ccc(F)cc4)cc3)c21 | 497 nM | 1360 nM | 135 nM |  |  |  |  |  | 
CC(C)(C)c1cc(NC(=O)Nc2ccc(Oc3ccnc4[nH]c(=O)[nH]c34)c3ccccc23)n(-c2ccccc2)n1 | 34 nM | 35 nM | 510 nM |  |  |  |  |  | 
Cc1ccc(-n2nc(C(F)(F)F)cc2NC(=O)Nc2ccc(Oc3ccnc4[nH]c(=O)n(C)c34)cc2)cc1 | 1890 nM | 3200 nM | 176 nM |  |  |  |  |  | 
Cn1c(=O)[nH]c2nccc(Oc3ccc(NC(=O)Nc4cc(C5CC5)nn4-c4ccccc4)cc3)c21 | 3700 nM | 18200 nM | 143 nM |  |  |  |  |  | 
Cn1nc(C(C)(C)C)cc1NC(=O)Nc1ccc(Oc2ccnc3[nH]c(=O)n(C)c23)c2ccccc12 | 161 nM | 383 nM | 99 nM |  |  |  |  |  | 
